Conditions in all cases: stereoisomer not certain
Assay [1] addresses T1, UniProt Q8VGJ5.
T1 sequence (whole entry): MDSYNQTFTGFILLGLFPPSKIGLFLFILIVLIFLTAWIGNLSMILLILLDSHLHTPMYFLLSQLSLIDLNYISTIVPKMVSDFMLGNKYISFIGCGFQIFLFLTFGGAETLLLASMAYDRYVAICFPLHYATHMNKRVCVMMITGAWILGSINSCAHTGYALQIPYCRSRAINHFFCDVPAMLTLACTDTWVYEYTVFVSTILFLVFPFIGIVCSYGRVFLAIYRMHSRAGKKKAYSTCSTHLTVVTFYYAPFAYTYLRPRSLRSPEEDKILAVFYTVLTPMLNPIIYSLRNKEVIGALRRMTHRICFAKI
In outline: (§1)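 Transient luciferase assays in mammalian cell lines were common, though methods varied by source. The values come from published papers and their supplementary material, with extra details from the original authors when needed. Responsive refers to a measured signal the original authors judged statistically different from baseline, and non-responsive (inactive) to the remainder.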

For assay [2], the target named is T2, UniProt Q8VGL0.
T2 sequence (whole entry): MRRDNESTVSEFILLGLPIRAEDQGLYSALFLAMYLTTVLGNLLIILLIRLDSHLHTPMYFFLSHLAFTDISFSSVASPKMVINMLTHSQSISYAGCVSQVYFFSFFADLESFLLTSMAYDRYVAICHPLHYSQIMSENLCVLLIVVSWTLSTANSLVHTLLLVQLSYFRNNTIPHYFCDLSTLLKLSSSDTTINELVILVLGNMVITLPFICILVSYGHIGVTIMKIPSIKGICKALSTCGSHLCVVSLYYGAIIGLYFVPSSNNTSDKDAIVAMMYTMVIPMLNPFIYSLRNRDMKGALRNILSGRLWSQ
In a few lines:
as §1

Assay [3] has as its target T3, UniProt Q8VGL7.
T3 sequence (whole entry): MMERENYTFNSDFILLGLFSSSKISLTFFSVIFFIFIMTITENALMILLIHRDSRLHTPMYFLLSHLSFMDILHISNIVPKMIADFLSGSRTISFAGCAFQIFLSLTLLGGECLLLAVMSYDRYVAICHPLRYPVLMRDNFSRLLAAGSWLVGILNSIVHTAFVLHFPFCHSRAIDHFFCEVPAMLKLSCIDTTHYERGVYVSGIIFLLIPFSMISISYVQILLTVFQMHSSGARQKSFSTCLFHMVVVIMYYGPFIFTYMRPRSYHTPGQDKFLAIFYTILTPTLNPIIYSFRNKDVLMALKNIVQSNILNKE
In outline:
as §1

The target in assay [4] is T4, UniProt Q8VGM2.
T4 sequence (whole entry): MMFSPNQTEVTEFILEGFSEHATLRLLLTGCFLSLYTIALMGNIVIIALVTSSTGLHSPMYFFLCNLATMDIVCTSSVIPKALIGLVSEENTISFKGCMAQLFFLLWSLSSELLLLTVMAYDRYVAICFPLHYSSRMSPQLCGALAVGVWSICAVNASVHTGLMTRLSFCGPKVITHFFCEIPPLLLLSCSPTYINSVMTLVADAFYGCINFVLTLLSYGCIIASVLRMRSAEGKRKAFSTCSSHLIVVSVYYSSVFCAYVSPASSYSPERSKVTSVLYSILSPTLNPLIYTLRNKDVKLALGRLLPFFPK
In outline:
as §1

For assay [5], the target named is T5, UniProt Q8VGP6.
T5 sequence (whole entry): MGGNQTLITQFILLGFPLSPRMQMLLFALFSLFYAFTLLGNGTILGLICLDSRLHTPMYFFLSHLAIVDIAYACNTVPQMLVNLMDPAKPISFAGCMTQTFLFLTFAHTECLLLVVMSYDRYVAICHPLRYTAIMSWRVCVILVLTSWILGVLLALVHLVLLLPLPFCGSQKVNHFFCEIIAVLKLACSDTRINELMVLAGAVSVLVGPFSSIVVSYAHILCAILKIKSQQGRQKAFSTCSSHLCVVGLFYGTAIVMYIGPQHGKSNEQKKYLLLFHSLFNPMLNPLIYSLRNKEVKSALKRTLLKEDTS
In outline: as §1

Assay [6] has as its target T6, UniProt Q8VGQ3.
T6 sequence (whole entry): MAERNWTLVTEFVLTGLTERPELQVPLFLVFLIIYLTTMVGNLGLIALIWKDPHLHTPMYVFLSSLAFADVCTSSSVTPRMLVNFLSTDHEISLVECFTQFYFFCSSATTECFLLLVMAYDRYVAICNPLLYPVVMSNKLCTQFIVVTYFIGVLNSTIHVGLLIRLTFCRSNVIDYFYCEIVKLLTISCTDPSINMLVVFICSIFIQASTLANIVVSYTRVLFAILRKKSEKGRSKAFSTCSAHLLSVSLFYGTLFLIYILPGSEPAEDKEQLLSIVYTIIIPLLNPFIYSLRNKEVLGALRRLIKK
In a few lines:
as §1

The target of assay [7] is T7, UniProt Q8VGT4.
T7 sequence (whole entry): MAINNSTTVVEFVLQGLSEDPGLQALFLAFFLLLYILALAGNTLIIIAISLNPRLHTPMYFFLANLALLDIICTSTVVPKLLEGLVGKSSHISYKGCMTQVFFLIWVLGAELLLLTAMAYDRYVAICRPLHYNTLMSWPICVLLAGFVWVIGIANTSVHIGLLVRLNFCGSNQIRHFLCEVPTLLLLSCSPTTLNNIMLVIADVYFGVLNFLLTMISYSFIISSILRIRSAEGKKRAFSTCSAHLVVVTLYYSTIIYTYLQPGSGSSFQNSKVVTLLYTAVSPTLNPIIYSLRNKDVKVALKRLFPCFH
In outline: as §1

The target of assay [8] is T8, UniProt Q8VGU3.
T8 sequence (whole entry): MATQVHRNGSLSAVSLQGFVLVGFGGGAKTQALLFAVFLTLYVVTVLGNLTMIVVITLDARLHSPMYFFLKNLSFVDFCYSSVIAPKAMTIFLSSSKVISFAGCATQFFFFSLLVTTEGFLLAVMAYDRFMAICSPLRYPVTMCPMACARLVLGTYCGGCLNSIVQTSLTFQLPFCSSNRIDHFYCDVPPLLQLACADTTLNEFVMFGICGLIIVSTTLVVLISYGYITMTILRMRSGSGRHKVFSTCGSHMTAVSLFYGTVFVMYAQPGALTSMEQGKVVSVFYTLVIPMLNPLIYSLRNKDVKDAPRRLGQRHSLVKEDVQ
In outline: as §1

The target in assay [9] is T9, UniProt Q8VGV1.
T9 sequence (whole entry): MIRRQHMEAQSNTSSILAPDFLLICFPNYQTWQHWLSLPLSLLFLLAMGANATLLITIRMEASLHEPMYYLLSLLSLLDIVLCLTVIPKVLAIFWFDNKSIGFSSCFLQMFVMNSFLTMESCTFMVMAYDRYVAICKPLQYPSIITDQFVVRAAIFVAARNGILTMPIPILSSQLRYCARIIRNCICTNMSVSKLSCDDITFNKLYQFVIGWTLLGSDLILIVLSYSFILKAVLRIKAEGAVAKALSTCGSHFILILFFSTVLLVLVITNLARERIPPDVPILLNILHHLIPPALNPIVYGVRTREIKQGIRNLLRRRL
In a few lines:
as §1
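Also: active if original authors judged signal statistically different from baseline.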

In the case of `C=CCOC(=O)Cc1ccccc1`, the “odorant receptor agonist call” value in assay [1] and in assay [5] was “active” in each case. Besides, the “odorant receptor agonist call” value in [2], in [3], in [4], in assay [6], in assay [7] and in assay [8] was “inactive” throughout. The “odorant receptor agonist call” value in [9] is “inactive”.

Source of the values: the M2OR odorant receptor database.
